From ChEMBL document CHEMBL1157968, “Chemical and cytotoxic constituents from the leaves of Cinnamomum kotoense” (2006)

Key:
Assay type in all cases: functional
HeLa [1] = assay: Cell cycle arrest in human HeLa cells assessed as G2/M phase accumulation at 25 after 24 hrs by FACS
Method in brief: (§1)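 HeLa cells seeded 5 × 10^5 per dish 48 h ahead in DMEM with 10% FCS, then exposed to compound for 24 h (DMSO 0.1% final). Adherent and floating cells pooled, fixed in PBS-MeOH (1:2) at 4 °C for at least 18 h, and stained with PI (50 µg/mL) plus RNase A for 30 min at room temperature. Flow cytometry at 488 nm excitation, doublets gated out; phase percentages taken from DNA histograms.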

HeLa [2] = assay: Cell cycle arrest in human HeLa cells assessed as G1 phase accumulation at 50 uM after 24 hrs by FACS; method in brief: as §1
HeLa [3] = assay: Cell cycle arrest in human HeLa cells assessed as subG1 phase accumulation at 50 uM after 24 hrs by FACS; method in brief: as §1
HeLa [4] = assay: Cell cycle arrest in human HeLa cells assessed as S phase accumulation at 100 uM after 24 hrs by FACS; method in brief: as §1
HeLa [5] = assay: Cell cycle arrest in human HeLa cells assessed as G2/M phase accumulation at 100 uM after 24 hrs by FACS; method in brief: as §1
HeLa [6] = assay: Induction of apoptosis in human HeLa cells assessed as increase in intracellular hydrogen peroxide level at 100 uM after 3 hrs by FACS relative to untreated control
Method in brief: (§2)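 HeLa cells at 80% confluence were refed and exposed to 100 µM for 1, 3 or 24 h. They were loaded with 10 µM DCFH-DA for 30 min in the dark, trypsinized and resuspended in PBS. DCF fluorescence was measured by flow cytometry and expressed as fold versus untreated cells. At least three experiments.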

HeLa [7] = assay: Induction of apoptosis in human HeLa cells assessed as increase in intracellular peroxide level at 100 uM after 24 hrs by FACS relative to untreated control; method in brief: as §2
HeLa [8] = assay: Induction of apoptosis in human HeLa cells assessed as increase in intracellular glutathione-depleted cell population at 25 uM after 24 hrs by FACS
Method in brief: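 HeLa cells at 80% confluence got fresh medium and were exposed for 24 h. Adherent and floating cells were pooled, adjusted to (1-2) × 10^6/mL and stained with 25 µM CMF-DA for 30 min at 37 °C. After washing, flow cytometry scored the percentage of GSH-negative cells. At least three experiments.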

HeLa [9] = assay: Induction of apoptosis in human HeLa cells assessed as number of cells with decreased mitochondrial membrane potential at 100 uM after 6 hrs by measuring rhodamine 123 fluorescence intensity; parameters: scale not given: the % may be the effect or the level left
Method in brief: (§3)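 Cells in DMEM/10% FCS, medium renewed at 80% confluence, then 100 µM agent (0.1% DMSO final) for 1–24 h. Stained with 5 µM rhodamine 123 for 30 min in the dark, washed, trypsinized and resuspended in PBS; flow cytometry, percentage of cells with weak rhodamine 123 staining (reduced ΔΨm); at least three experiments, representative shown.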

HeLa [10] = assay: Induction of apoptosis in human HeLa cells assessed as number of cells with decreased mitochondrial membrane potential at 100 uM after 12 hrs by measuring rhodamine 123 fluorescence intensity; parameters: scale not given: the % may be the effect or the level left; method in brief: as §3
HeLa [11] = assay: Induction of apoptosis in human HeLa cells assessed as increase caspase 3/7 activities at 100 uM after 9 hrs by FACS relative to control
Method in brief: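 After 3–24 h exposure at 100 µM, HeLa cells were trypsinized. 1 × 10^6 cells in DMEM were mixed 1:1 with Z-DEVD-R110 substrate reagent and incubated 1 h at 37 °C, then washed. Released R110 read per cell by flow cytometry (ex 488/em 520 nm) and expressed as fold over untreated cells. At least three runs.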

HeLa [12] = assay: Induction of apoptosis in human HeLa cells assessed as increase p53 expression at 100 uM after 3 hrs by FACS
Method in brief: (§4)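 HeLa seeded at 5 × 10^5 cells/dish 48 h before, in DMEM with 10% FCS; medium renewed at 60% confluence, then 100 µM agent (0.1% DMSO final) for 0–24 h. Pooled floating and adherent cells fixed in 1% paraformaldehyde (15 min, 4 °C), permeabilized in 70% EtOH (30 min, 4 °C), then FITC-conjugated mouse anti-p53 mAb (1 h, 37 °C), PI/RNase counterstain; flow cytometry, % p53-positive cells; ≥3 experiments.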

HeLa [13] = assay: Induction of apoptosis in human HeLa cells assessed as increase p53 expression at 100 uM after 6 hrs by FACS; method in brief: as §4
HeLa [14] = assay: Induction of apoptosis in human HeLa cells pretreated with 5 uM cyclosporin A for 1 hr at 100 uM after 24 hrs by TUNEL assay
Method in brief: (§5)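 HeLa in DMEM/10% FCS, untreated or pretreated 1 h with listed inhibitor, then 100 µM agent (0.1% DMSO final) for 24 h. Pooled cells fixed in 1% paraformaldehyde (30 min, 4 °C), 70% EtOH (30 min, −20 °C); strand breaks labelled with TdT/fluorescein-BrdUTP (1 h, 37 °C), PI/RNase counterstain; flow cytometry, % apoptotic cells; ≥3 experiments.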

HeLa [15] = assay: Induction of apoptosis in human HeLa cells pretreated with 10 uM Dexamethasone for 1 hr at 100 uM after 24 hrs by TUNEL assay; method in brief: as §5
HeLa [16] = assay: Cell cycle arrest in human HeLa cells pretreated with 10 mM glutathione ethyl ester for 1 hr assessed as G1 phase accumulation at 100 uM after 24 hrs by FACS
Method in brief: (§6)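 HeLa cells pretreated for 1 h with the listed agent (10 mM GSH ethyl ester, 10 µM dexamethasone, 10 µM pifithrin, 100 µM Boc-Asp(OMe)-fmk or 5 µM cyclosporin A), then given 100 µM compound for 24 h. Cells fixed in PBS-MeOH, stained with PI/RNase and analysed by flow cytometry for DNA content. At least three experiments, one representative shown.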

HeLa [17] = assay: Cell cycle arrest in human HeLa cells pretreated with 10 mM glutathione ethyl ester for 1 hr assessed as subG1 phase accumulation at 100 uM after 24 hrs by FACS; method in brief: as §6
HeLa [18] = assay: Cell cycle arrest in human HeLa cells pretreated with 10 uM Dexamethasone for 1 hr assessed as S phase accumulation at 100 uM after 24 hrs by FACS; method in brief: as §6
HeLa [19] = assay: Cell cycle arrest in human HeLa cells pretreated with 10 uM Dexamethasone for 1 hr assessed as subG1 phase accumulation at 100 uM after 24 hrs by FACS; method in brief: as §6
HeLa [20] = assay: Cell cycle arrest in human HeLa cells pretreated with 10 uM pifithrin-alpha for 1 hr assessed as G1 phase accumulation at 100 uM after 24 hrs by FACS; method in brief: as §6
HeLa [21] = assay: Cell cycle arrest in human HeLa cells pretreated with 10 uM pifithrin-alpha for 1 hr assessed as subG1 phase accumulation at 100 uM after 24 hrs by FACS; method in brief: as §6

## CCCCCCCCCCCCC/C=C(/C(=O)OC)[C@@H](O)C(C)=O [SECOKOTOMOLIDE A]
HeLa [1]
  Activity: 28.7%
HeLa [2]
  Activity: 50.8%
HeLa [3]
  Activity: 61.2%
HeLa [4]
  Activity: 28.7%
HeLa [5]
  Activity: 31%
HeLa [6]
  fold change (FC): 2.9
HeLa [7]
  fold change (FC): 3.9
HeLa [8]
  Activity: 49%
HeLa [9]
  Activity: 23%
HeLa [10]
  Activity: 75.1%
HeLa [11]
  fold change (FC): 9.9
HeLa [12]
  Activity: 0.5%
HeLa [13]
  Activity: 3.2%
HeLa [14]
  Activity: 54.5%
HeLa [15]
  Activity: 55.3%
HeLa [16]
  Activity: 80%
HeLa [17]
  Activity: 11.3%
HeLa [18]
  Activity: 33.8%
HeLa [19]
  Activity: 47.7%
HeLa [20]
  Activity: 51.3%
HeLa [21]
  Activity: 40.9%
